What all share (type): cell-based
The target of assay [1] is T1, Ectonucleoside triphosphate diphosphohydrolase 3 (Homo sapiens) (UniProt O75355).
T1 sequence (whole entry): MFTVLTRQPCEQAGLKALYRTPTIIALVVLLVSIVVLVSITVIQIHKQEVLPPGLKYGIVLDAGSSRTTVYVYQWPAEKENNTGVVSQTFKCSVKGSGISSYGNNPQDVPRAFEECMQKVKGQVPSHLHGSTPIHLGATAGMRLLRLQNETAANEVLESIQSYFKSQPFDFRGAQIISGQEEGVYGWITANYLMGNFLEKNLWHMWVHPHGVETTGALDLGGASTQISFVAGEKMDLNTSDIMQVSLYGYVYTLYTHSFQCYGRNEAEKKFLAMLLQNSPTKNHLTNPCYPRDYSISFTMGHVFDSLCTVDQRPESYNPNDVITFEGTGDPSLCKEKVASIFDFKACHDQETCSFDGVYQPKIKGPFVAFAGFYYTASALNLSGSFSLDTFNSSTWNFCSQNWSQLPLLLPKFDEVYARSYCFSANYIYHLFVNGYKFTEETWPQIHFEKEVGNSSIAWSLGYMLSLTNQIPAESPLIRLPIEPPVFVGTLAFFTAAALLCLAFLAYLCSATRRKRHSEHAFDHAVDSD
The experiment in a line: Activity of human NTPDase 3 expressed in human 293T cells assessed as drug hydrolysis at 100 uM after 20 mins relative to ATP. Also on record: scale not given: the % may be the effect or the level left. A digest of the protocol:
(§1)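 Human NTPDase1, 2, 3 or 8 in crude extracts of transfected 293T cells, pre-incubated 3 min at 37 °C in Tris-Ringer buffer pH 7.4. […] Untransfected-cell extract activity subtracted.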

In assay [2] the target is T2, Ectonucleotide pyrophosphatase/phosphodiesterase family member 3 (Homo sapiens) (UniProt O14638).
T2 sequence (whole entry): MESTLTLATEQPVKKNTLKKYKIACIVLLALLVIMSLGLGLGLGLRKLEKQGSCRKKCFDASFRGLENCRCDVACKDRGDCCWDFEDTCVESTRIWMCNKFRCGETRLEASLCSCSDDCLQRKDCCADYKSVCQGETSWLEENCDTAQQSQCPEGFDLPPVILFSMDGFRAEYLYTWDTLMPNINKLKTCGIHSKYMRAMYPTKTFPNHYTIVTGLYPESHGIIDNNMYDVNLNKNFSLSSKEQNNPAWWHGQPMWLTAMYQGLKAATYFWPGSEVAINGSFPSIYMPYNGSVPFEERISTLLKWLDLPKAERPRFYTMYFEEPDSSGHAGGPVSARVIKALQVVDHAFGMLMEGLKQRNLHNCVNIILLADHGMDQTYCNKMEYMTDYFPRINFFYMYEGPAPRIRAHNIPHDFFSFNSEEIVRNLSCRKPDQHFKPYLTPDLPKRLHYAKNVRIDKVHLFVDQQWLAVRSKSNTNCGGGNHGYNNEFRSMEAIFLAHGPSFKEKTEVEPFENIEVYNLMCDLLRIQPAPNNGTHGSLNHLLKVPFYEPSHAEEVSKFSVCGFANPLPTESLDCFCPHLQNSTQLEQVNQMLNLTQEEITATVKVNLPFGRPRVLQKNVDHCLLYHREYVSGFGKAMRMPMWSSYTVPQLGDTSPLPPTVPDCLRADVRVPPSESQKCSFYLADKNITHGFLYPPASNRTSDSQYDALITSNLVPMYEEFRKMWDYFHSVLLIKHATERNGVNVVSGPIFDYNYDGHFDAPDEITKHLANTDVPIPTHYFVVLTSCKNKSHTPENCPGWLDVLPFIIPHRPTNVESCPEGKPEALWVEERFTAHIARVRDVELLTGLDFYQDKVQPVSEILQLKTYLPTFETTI
Put plainly: Inhibition of human NPP3 expressed in human 293T cells.

For assay [3], the target named is T3, Ectonucleoside triphosphate diphosphohydrolase 8 (Homo sapiens) (UniProt Q5MY95).
T3 sequence (whole entry): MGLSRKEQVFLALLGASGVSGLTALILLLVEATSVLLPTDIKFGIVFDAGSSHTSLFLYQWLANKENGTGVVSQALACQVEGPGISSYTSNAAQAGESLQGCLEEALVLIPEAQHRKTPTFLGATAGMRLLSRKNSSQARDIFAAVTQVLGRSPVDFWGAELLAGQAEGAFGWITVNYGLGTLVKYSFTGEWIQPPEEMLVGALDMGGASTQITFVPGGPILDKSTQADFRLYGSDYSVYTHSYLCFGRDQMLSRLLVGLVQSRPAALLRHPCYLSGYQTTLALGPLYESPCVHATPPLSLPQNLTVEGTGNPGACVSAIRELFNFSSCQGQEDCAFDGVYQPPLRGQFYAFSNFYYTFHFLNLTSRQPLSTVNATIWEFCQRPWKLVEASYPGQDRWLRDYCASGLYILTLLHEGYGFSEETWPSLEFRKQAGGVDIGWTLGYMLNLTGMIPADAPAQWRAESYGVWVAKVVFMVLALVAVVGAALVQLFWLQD
The experiment in a line: Activity of human NTPDase 8 expressed in human 293T cells assessed as drug hydrolysis at 100 uM after 20 mins relative to ATP. On the set-up: scale not given: the % may be the effect or the level left. A digest of the protocol:
as §1

From ChEMBL document CHEMBL1137702, “Identification of hydrolytically stable and selective P2Y(1) receptor agonists” (Eur J Med Chem, 2009) come the findings set out here.

Molecules are shown by their SMILES. Activity calls are given as the source filed them. No cut-off for these calls is given here. Where only a bound is given, the exact number is not on record here.

Take `CSc1nc(N)c2ncn([C@@H]3O[C@H](COP(=O)(O)OP(=O)(O)CP(=O)(O)O)[C@@H](O)[C@H]3O)c2n1`: the Activity in assay [1] and in assay [3] was 7% throughout. Also, the outcome in assay [2] was inactive.

Turning to `BP(=O)(OC[C@H]1O[C@@H](n2cnc3c(N)ncnc32)[C@H](O)[C@@H]1O)OP(=O)(O)CP(=O)(O)O` (stereo not given in full), the Activity was determined as 0% in assay [1] and 2% in assay [3]. The outcome in assay [2] was inactive.

Take `BP(=O)(OC[C@H]1O[C@@H](n2cnc3c(N)nc(SC)nc32)[C@H](O)[C@@H]1O)OP(=O)(O)CP(=O)(O)O` (single isomer, unassigned; diastereomer B): the figures for the Activity in assay [1] and in assay [3] were 2% and 3%, respectively. The outcome in assay [2] was inactive.

On to `BP(=O)(OC[C@H]1O[C@@H](n2cnc3c(N)ncnc32)[C@H](O)[C@@H]1O)OP(=O)(O)CP(=O)(O)O` (single isomer, unassigned; diastereomer B), for which the Activity in assay [1] was 6%; in assay [3], less than 1%. Further, the outcome in assay [2] was inactive.

Turning to `BP(=O)(OC[C@H]1O[C@@H](n2cnc3c(N)nc(SC)nc32)[C@H](O)[C@@H]1O)OP(=O)(O)CP(=O)(O)O` (single isomer, unassigned; diastereomer A), the results for the Activity in assay [1] and in assay [3] were 2% and 4%, respectively. In assay [2], the result was inactive.
